Results reported in ChEMBL document CHEMBL4339190, “2,6-Disubstituted imidazo[2,1-b][1,3,4]thiadiazole derivatives as potent staphylococcal biofilm inhibitors” (Eur J Med Chem, 2019).
The source made the active and inactive calls. The calls are words filed in the database; no cut-off is given here.

What was measured:
Staphylococcus aureus [1] = experiment: Antimicrobial activity against Staphylococcus aureus ATCC 25923 assessed as growth inhibition of planktonic forms incubated for 24 hrs; assay type: organism-based; settings: in vitro
Method in brief: (§1)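 Broth microdilution in tryptic soy broth. Two-fold series 100 to 0.75 μg/mL made from a 1 mg/mL stock in 0.9% NaCl. Inoculum ~10⁶ cfu/mL taken from a 24 h culture, 37 °C 24 h.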

Staphylococcus aureus [2] = experiment: Antimicrobial activity against Staphylococcus aureus ATCC 6538 assessed as growth inhibition of planktonic forms incubated for 24 hrs; assay type: organism-based; settings: in vitro; method in brief: as §1
[3] = tested on: Staphylococcus epidermidis; experiment: Antimicrobial activity against Staphylococcus epidermidis ATCC 12228 assessed as growth inhibition of planktonic forms incubated for 24 hrs; assay type: organism-based; settings: in vitro; method in brief: as §1
Pseudomonas aeruginosa [4] = experiment: Antimicrobial activity against Pseudomonas aeruginosa ATCC 15442 assessed as growth inhibition of planktonic forms incubated for 24 hrs; assay type: organism-based; settings: in vitro; method in brief: as §1
Escherichia coli [5] = experiment: Antimicrobial activity against Escherichia coli ATCC 25922 assessed as growth inhibition of planktonic forms incubated for 24 hrs; assay type: organism-based; settings: in vitro; method in brief: as §1
[6] = tested on: Staphylococcus epidermidis; experiment: Antibiofilm activity against Staphylococcus epidermidis ATCC 12228 incubated for 24 hrs by crystal violet-staining based assay; assay type: functional
Method in brief: (§2)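 Biofilm prevention: 0.5 McFarland inoculum (2.5 µL) in 100 µL TSB with 2% w/v glucose, compound present from the start over 100–0.1 µg/mL, 37 °C 24 h. Washed with PBS, stained 0.1% w/v crystal violet 30 min, eluted with 33% v/v acetic acid, read at 570 nm. BIC50 (50% inhibition versus untreated control) derived by linear regression; triplicate, repeated at least twice.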

Staphylococcus aureus [7] = experiment: Antibiofilm activity against Staphylococcus aureus ATCC 25923 assessed as inhibition of biofilm formation at 100 ug/ml incubated for 24 hrs by crystal violet-staining based assay; assay type: functional; settings: ATCC 25923, 24 h
Staphylococcus aureus [8] = experiment: Antibiofilm activity against Staphylococcus aureus ATCC 6538 assessed as inhibition of biofilm formation at 100 ug/ml incubated for 24 hrs by crystal violet-staining based assay; assay type: functional; settings: ATCC 6538, 24 h
Pseudomonas aeruginosa [9] = experiment: Antibiofilm activity against Pseudomonas aeruginosa ATCC 15442 assessed as inhibition of biofilm formation at 100 ug/ml incubated for 24 hrs by crystal violet-staining based assay; assay type: functional; settings: ATCC 15442, 24 h
Escherichia coli [10] = experiment: Antibiofilm activity against Escherichia coli ATCC 25922 assessed as inhibition of biofilm formation at 100 ug/ml incubated for 24 hrs by crystal violet-staining based assay; assay type: functional; settings: ATCC 25922, 24 h
Staphylococcus aureus [11] = experiment: Antibiofilm activity against Staphylococcus aureus ATCC 6538 incubated for 24 hrs by crystal violet-staining based assay; assay type: functional; method in brief: as §2
Staphylococcus aureus [12] = experiment: Antibiofilm activity against Staphylococcus aureus ATCC 25923 incubated for 24 hrs by crystal violet-staining based assay; assay type: functional; method in brief: as §2
Pseudomonas aeruginosa [13] = experiment: Antibiofilm activity against Pseudomonas aeruginosa ATCC 15442 incubated for 24 hrs by crystal violet-staining based assay; assay type: functional; method in brief: as §2
Escherichia coli [14] = experiment: Antibiofilm activity against Escherichia coli ATCC 25922 incubated for 24 hrs by crystal violet-staining based assay; assay type: functional; method in brief: as §2
Bacteria = experiment: Inhibition of recombinant bacterial SrtA at 100 uM using 5-FAM/QXL 520 Sortase as substrate preincubated for 10 mins followed by substrate addition and measured every 5 mins for 60 mins by fluorescence assay
Method in brief: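 FRET kit assay: 2.5 µg/ml recombinant SrtA, 4 µM fluorescent peptide substrate, compound at 100 µM in 1% DMSO. Compound and enzyme added first, then substrate. Fluorescence (Ex/Em 490/520 nm) recorded every 5 min for 60 min. Substrate without enzyme served as negative control and 4-(hydroxymercuri)benzoic acid as positive control.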

Row | Structure (SMILES) | MIC (Staphylococcus aureus [1]) | MIC (Staphylococcus aureus [2]) | MIC [3] | MIC (Pseudomonas aeruginosa [4]) | MIC (Escherichia coli [5]) | MBIC50 [6] | inhibition [6] | inhibition at 100 µg/mL (Pseudomonas aeruginosa [9]) | inhibition at 100 µg/mL (Escherichia coli [10]) | MBIC50 (Staphylococcus aureus [11]) | inhibition (Staphylococcus aureus [11]) | MBIC50 (Staphylococcus aureus [12]) | MBIC50 (Pseudomonas aeruginosa [13]) | MBIC50 (Escherichia coli [14]) | inhibition (Staphylococcus aureus [12]) | other results
1 | Br.COc1cccc(-c2cn3nc(-c4cn(C)c5ccc(Cl)cc45)sc3n2)c1 | > 100 µg/mL | > 100 µg/mL | > 100 µg/mL | > 100 µg/mL | > 100 µg/mL | 23.9 µM | Dose-dependent effect | < 15% | < 15% | – | – | – | – | – | – | inhibition at 100 µg/mL (Staphylococcus aureus [7]): < 15%; inhibition at 100 µg/mL (Staphylococcus aureus [8]): < 15%
2 | Cn1cc(-c2nn3cc(-c4ccc([N+](=O)[O-])cc4)nc3s2)c2cc(Cl)ccc21 | > 100 µg/mL | > 100 µg/mL | > 100 µg/mL | > 100 µg/mL | > 100 µg/mL | 78 µM | Dose-dependent effect | < 15% | < 15% | 33 µM | Dose-dependent effect | – | – | – | – | inhibition at 100 µg/mL (Staphylococcus aureus [7]): < 15%
3 | Br.Cn1cc(-c2nn3cc(-c4ccc(F)cc4)nc3s2)c2cc(Br)ccc21 | > 100 µg/mL | > 100 µg/mL | > 100 µg/mL | > 100 µg/mL | > 100 µg/mL | inactive | – | – | – | inactive | – | inactive | inactive | inactive | – | –
4 | Br.COc1cccc(-c2cn3nc(-c4c[nH]c5ccc(Br)cc45)sc3n2)c1 | > 100 µg/mL | > 100 µg/mL | > 100 µg/mL | > 100 µg/mL | > 100 µg/mL | inactive | – | – | – | inactive | – | inactive | inactive | inactive | – | –
5 | Br.Cn1cc(-c2nn3cc(-c4ccc([N+](=O)[O-])cc4)nc3s2)c2cc(Br)ccc21 | > 100 µg/mL | > 100 µg/mL | > 100 µg/mL | > 100 µg/mL | > 100 µg/mL | 71.7 µM | Dose-dependent effect | – | – | 3.1 µM | Dose-dependent effect | 20.9 µM | 38.6 µM | 19.6 µM | Dose-dependent effect | inhibition (Pseudomonas aeruginosa [13]): Dose-dependent effect; inhibition (Escherichia coli [14]): Dose-dependent effect
6 | Cn1cc(-c2nn3cc(-c4ccc(C(F)(F)F)cc4)nc3s2)c2ccccc21 | > 100 µg/mL | > 100 µg/mL | > 100 µg/mL | > 100 µg/mL | > 100 µg/mL | inactive | – | – | – | inactive | – | inactive | inactive | inactive | – | –
7 | Br.COc1cccc(-c2cn3nc(-c4c[nH]c5ccccc45)sc3n2)c1 | > 100 µg/mL | > 100 µg/mL | > 100 µg/mL | > 100 µg/mL | > 100 µg/mL | 33.4 µM | Dose-dependent effect | – | – | 37 µM | Dose-dependent effect | 80.2 µM | 80.2 µM | 69.7 µM | Dose-dependent effect | inhibition (Pseudomonas aeruginosa [13]): Dose-dependent effect; inhibition (Escherichia coli [14]): Dose-dependent effect
8 | Br.Brc1ccc2[nH]cc(-c3nn4cc(-c5ccccc5)nc4s3)c2c1 | > 100 µg/mL | > 100 µg/mL | > 100 µg/mL | > 100 µg/mL | > 100 µg/mL | inactive | – | – | – | inactive | – | inactive | inactive | inactive | – | –
9 | Cn1cc(-c2nn3cc(-c4ccc([N+](=O)[O-])cc4)nc3s2)c2ccccc21 | > 100 µg/mL | > 100 µg/mL | > 100 µg/mL | > 100 µg/mL | > 100 µg/mL | 21 µM | Dose-dependent effect | – | – | 3 µM | Dose-dependent effect | 21 µM | 30.1 µM | 34.3 µM | Dose-dependent effect | inhibition (Pseudomonas aeruginosa [13]): Dose-dependent effect; inhibition (Escherichia coli [14]): Dose-dependent effect
10 | Br.Clc1ccc2[nH]cc(-c3nn4cc(-c5ccccc5)nc4s3)c2c1 | > 100 µg/mL | > 100 µg/mL | > 100 µg/mL | > 100 µg/mL | > 100 µg/mL | inactive | – | – | – | inactive | – | inactive | inactive | inactive | – | –
11 | Br.Fc1ccc(-c2cn3nc(-c4c[nH]c5ccc(Br)cc45)sc3n2)cc1 | > 100 µg/mL | > 100 µg/mL | > 100 µg/mL | > 100 µg/mL | > 100 µg/mL | inactive | – | – | – | inactive | – | inactive | inactive | inactive | – | –
12 | FC(F)(F)c1ccc(-c2cn3nc(-c4c[nH]c5ccc(Br)cc45)sc3n2)cc1 | > 100 µg/mL | > 100 µg/mL | > 100 µg/mL | > 100 µg/mL | > 100 µg/mL | 19.2 µM | Dose-dependent effect | < 15% | < 15% | 13.3 µM | Dose-dependent effect | 16.8 µM | – | – | Dose-dependent effect | –
13 | FC(F)(F)c1ccc(-c2cn3nc(-c4c[nH]c5ccccc45)sc3n2)cc1 | > 100 µg/mL | > 100 µg/mL | > 100 µg/mL | > 100 µg/mL | > 100 µg/mL | inactive | – | – | – | inactive | – | inactive | inactive | inactive | – | –
14 | Cn1cc(-c2nn3cc(-c4ccc(F)cc4)nc3s2)c2cc(Cl)ccc21 | > 100 µg/mL | > 100 µg/mL | > 100 µg/mL | > 100 µg/mL | > 100 µg/mL | 17 µM | Dose-dependent effect | < 15% | < 15% | 50.4 µM | Dose-dependent effect | – | – | – | – | inhibition at 100 µg/mL (Staphylococcus aureus [7]): < 15%
15 | Br.COc1ccc(OC)c(-c2cn3nc(-c4c[nH]c5ccc(Cl)cc45)sc3n2)c1 | > 100 µg/mL | > 100 µg/mL | > 100 µg/mL | > 100 µg/mL | > 100 µg/mL | 18.9 µM | Dose-dependent effect | < 15% | – | 0.5 µM | Dose-dependent effect | 24.2 µM | – | 91.5 µM | Dose-dependent effect | MBIC90 (Staphylococcus aureus [11]): 16.2 µg/mL; inhibition (Escherichia coli [14]): Dose-dependent effect; inhibition (Bacteria): inactive
16 | Br.COc1cccc(-c2cn3nc(-c4cn(C)c5ccccc45)sc3n2)c1 | > 100 µg/mL | > 100 µg/mL | > 100 µg/mL | > 100 µg/mL | > 100 µg/mL | 41.9 µM | Dose-dependent effect | < 15% | < 15% | 28 µM | Dose-dependent effect | 1.8 µM | – | – | Dose-dependent effect | MBIC90 (Staphylococcus aureus [12]): 23.3 µg/mL; inhibition (Bacteria): inactive
